Results as given in ChEMBL document CHEMBL1126734, “Synthesis of phosphocholine and quaternary amine ether lipids and evaluation of in vitro antineoplastic activity” (1993).

What was measured:
HL-60 [1] = assay: Standard thymidine incorporation assay (TdR) was carried out for 48 hr and involved a 24-h pulse of [3H]- thymidine (n=5) and ID50 value was evaluated; format: functional; settings: Homo sapiens, read-out: ID50 (the source's name)
Outline: (§1)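 HL-60 human promyelocytic leukemia cells in RPMI 1640 with 10% heat-inactivated FBS, 37 °C, 5% CO2. Log-phase cells seeded at 5 × 10^4/well with inhibitor dilutions from ethanol stocks (1 or 10 mg/mL). At 24 h, pulsed with 1.0 μCi [methyl-3H]thymidine (6.7 Ci/mmol) for a further 24 h. Harvested onto glass fiber filters and counted by liquid scintillation as % of control. Quadruplicate determinations. Values in μM.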

HL-60 [2] = assay: Standard thymidine incorporation assay (TdR) was carried out for 48 hr with an 8 hr pulse of [3H]- thymidine (TdR8) (n=6) and ID50 value was evaluated; format: functional; settings: Homo sapiens, read-out: ID50 (the source's name)
Outline: (§2)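 HL-60 leukemia suspension cultures grown in RPMI 1640/10% FBS at 37 °C, 5% CO2. Cells seeded at 5 × 10^4/well with inhibitors diluted from ethanol stocks. 48-h exposure, with 1.0 μCi [methyl-3H]thymidine (6.7 Ci/mmol) added for the last 8 h. Filter-harvested cells counted by liquid scintillation, uptake expressed as percent of control. Quadruplicate determinations. Results in μM.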

HL-60 [3] = assay: Trypan blue exclusion assay (TB) was carried out for 48 h and the in vitro ID50 value was evaluated in the HL-60 leukemic cell system (n=3); format: functional; settings: Homo sapiens, HL-60, 48 h; read-out: ID50 (the source's name)
Outline: (§3)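 HL-60 human promyelocytic leukemia cells were grown in suspension in RPMI 1640 with 10% heat-inactivated FBS, penicillin/streptomycin, 2 mM L-glutamine and 0.22% NaHCO3 at 37 °C under 5% CO2. Cells at 5 × 10^5/mL were exposed to various inhibitor concentrations diluted from ethanol stocks into medium for 48 h. Trypan blue in PBS was then added and viable cells were counted by hemocytometer. Triplicate determinations; values in μM.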

HL-60 [4] = assay: Trypan blue exclusion assay (TB) was carried out for 48 hr and the in vitro ID50 value was evaluated in the HL-60 leukemic cell system (n=4); format: functional; settings: Homo sapiens, HL-60, 48 h; read-out: ID50 (the source's name); outline: as §3
HL-60 [5] = assay: Standard thymidine incorporation assay (TdR) was carried out for 48 hr and involved a 24-h pulse of [3H]- thymidine (n=2) and ID50 value was evaluated; format: functional; settings: Homo sapiens, read-out: ID50 (the source's name); outline: as §1
HL-60 [6] = assay: Standard thymidine incorporation assay (TdR) was carried out for 48 hr with an 8 hr pulse of [3H]- thymidine (TdR8) (n=4) and ID50 value was evaluated; format: functional; settings: Homo sapiens, read-out: ID50 (the source's name); outline: as §2
HL-60 [7] = assay: Standard thymidine incorporation assay (TdR) was carried out for 48 hr and involved a 24-h pulse of [3H]- thymidine (n=1) and ID50 value was evaluated; format: functional; settings: Homo sapiens, read-out: ID50 (the source's name); outline: as §1
HL-60 [8] = assay: Trypan blue exclusion assay (TB) was carried out for 48 hr and the in vitro ID50 value was evaluated in the HL-60 leukemic cell system (n=2); format: functional; settings: Homo sapiens, HL-60, 48 h; read-out: ID50 (the source's name); outline: as §3
HL-60 [9] = assay: Trypan blue exclusion assay (TB) was carried out for 48 hr and the in vitro ID50 value was evaluated in the HL-60 leukemic cell system (n=1); format: functional, Homo sapiens; settings: Homo sapiens, HL-60, 48 h; read-out: ID50 (the source's name); outline: as §3
HL-60 [10] = assay: Standard thymidine incorporation assay (TdR) was carried out for 48 hr and involved a 24-h pulse of [3H]- thymidine (n=3) and ID50 value was evaluated; format: functional; settings: Homo sapiens, read-out: ID50 (the source's name); outline: as §1
HL-60 [11] = assay: Standard thymidine incorporation assay (TdR) was carried out for 48 hr with an 8 hr pulse of [3H]- thymidine (TdR8) (n=3) and ID50 value was evaluated; format: functional; settings: Homo sapiens, read-out: ID50 (the source's name); outline: as §2

CCCCCCCCCCCCCCCCSCC(C[N+](C)(C)CC(O)CO)OC (stereo not given)
IC50 (HL-60 [1]): 3.05 µM
IC50 (HL-60 [2]): 1.9 µM
IC50 (HL-60 [3]): 3.62 µM

CCCCCCCCCCCCCCCCCC(=O)NCC(COP(=O)([O-])OCC[N+](C)(C)C)OCC (stereo not given)
IC50 (HL-60 [1]): 3.3 µM
IC50 (HL-60 [4]): 1.64 µM

CCCCCCCCCCCCCCCCOCC(CSCC[N+](C)(C)C)OC (stereo not given)
IC50 (HL-60 [5]): 2.4 µM
IC50 (HL-60 [6]): 1.85 µM
IC50 (HL-60 [3]): 2.23 µM

CCCCCCCCCCCCCCCCSCC[n+]1ccccc1
IC50 (HL-60 [7]): 2.28 µM

CCCCCCCCCCCCCCCCCCOCC(C[N+]1(C)CCC(O)CC1)OCC (stereo not given)
IC50 (HL-60 [5]): 4.3 µM

CCCCCCC(=O)CCCCCCCCCOCC(COP(=O)([O-])OCC[N+](C)(C)C)OCC (stereo not given)
IC50 (HL-60 [5]): 21.9 µM
IC50 (HL-60 [8]): 13 µM

CCCCCCCCCCCCCCCCOCC(COP(=O)([O-])OCC[N+](C)(C)C)(OC)OC
IC50 (HL-60 [9]): 3.38 µM

CCCCCCCCCCCCCCCCSCC(C[n+]1ccsc1)OC (stereo not given)
IC50 (HL-60 [5]): 7.17 µM
IC50 (HL-60 [9]): 8.75 µM

CCCCCCCCCCCCCCCCSCCC[N+]1(C)CCC(O)C1 (stereo not given)
IC50 (HL-60 [7]): 3.77 µM

CCCCCCCCCCCCCCCCCC(=O)NCCOP(=O)([O-])OCC[N+](C)(C)C
IC50 (HL-60 [5]): 7.02 µM
IC50 (HL-60 [6]): 5.73 µM
IC50 (HL-60 [8]): 4.56 µM

CCCCCCCCCCCCCCCCCCSCC(C)(COP(=O)([O-])OCC[N+](C)(C)C)OCC (stereo not given)
IC50 (HL-60 [8]): 3.83 µM

CCCCCCCCCCCCCCCCOCC(COP(=O)(O)OCCNC(C)C)OCC (stereo not given)
IC50 (HL-60 [9]): 4.7 µM

CCCCCCCCCCCCCCCCCC(=O)N(C)CC(COP(=O)([O-])OCC[N+](C)(C)C)OC (stereo not given)
IC50 (HL-60 [5]): 4.02 µM
IC50 (HL-60 [6]): 3.44 µM
IC50 (HL-60 [3]): 3.97 µM

CCCCCCCCCCCCCCCCSCC(COP(=O)([O-])OCC[N+](C)(C)C)OCCC (stereo not given)
IC50 (HL-60 [5]): 2.19 µM
IC50 (HL-60 [3]): 2.73 µM

CCCCCCCCCCCCSCC(C[N+](C)(C)C)OC (stereo not given)
IC50 (HL-60 [7]): 2.26 µM

CCCCCCCCCCCCCCCCCCOCC(C[N+]1(C)CCOCC1)OCC (stereo not given)
IC50 (HL-60 [5]): 3.92 µM
IC50 (HL-60 [9]): 2.92 µM

CCCCCCCCCCCCCCCCCC(=O)NCC(COP(=O)([O-])OCC[N+](C)(C)C)OCCCCCCCCCCCCCC (stereo not given)
IC50 (HL-60 [10]): > 100 µM

CCCCCCCCCCCCCCCCCC(=O)NCCCOP(=O)([O-])OCC[N+](C)(C)C
IC50 (HL-60 [10]): 6.08 µM
IC50 (HL-60 [3]): 5.48 µM

CCCCCCCCCCCCCCCCSCC(COC)C[N+](C)(C)C (stereo not given)
IC50 (HL-60 [7]): 3.52 µM

CCCCCCCCOCC(C[N+](C)(C)C)OC (stereo not given)
IC50 (HL-60 [11]): 27 µM
IC50 (HL-60 [3]): 21.2 µM
